Measured values reported in ChEMBL document CHEMBL5244225, “Bioassay-Guided Isolation of Fungistatic Compounds from Mimosa caesalpiniifolia Leaves” (J Nat Prod, 2019).
Active and inactive are the calls of the source. The rule behind the calls is not given here.

Columns and labels:
Pichia kudriavzevii [1] = assay: Antifungal activity against Candida krusei ATCC 6258 assessed as inhibition of microbial growth incubated for 24 hrs by broth microdilution method; type: functional, organism-based; settings: for IC50: ATCC 6258, 24 h; for IC90: ATCC 6258, time 24 hrs
Outline: (§1)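 Broth microdilution following CLSI M27-A3 and supplement M27-S4. Pure compounds were tested at 100 down to 0.06 μg mL−1 in a 10-step series, diluted from DMSO (≤1% DMSO final). Fluconazole served as the fungistatic control. Plates were incubated at 37 °C for 24 h and growth was read spectrophotometrically at 530 nm. IC50 and IC90 were taken as 50% and 90% growth inhibition.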

Nakaseomyces glabratus [2] = assay: Antifungal activity against Candida glabrata ATCC 90030 assessed as inhibition of microbial growth incubated for 24 hrs by broth microdilution method; type: functional, organism-based; settings: for IC50: ATCC 90030, 24 h; for IC90: ATCC 90030, time 24 hrs; outline: as §1
Pichia kudriavzevii [3] = assay: Antifungal activity against Candida krusei ATCC 6258 assessed as inhibition of microbial growth at 100 to 0.06 ug/ml incubated for 24 hrs by broth microdilution method; type: functional, organism-based; settings: dose 100-0.06 µg/ml
Pichia kudriavzevii [4] = assay: Antifungal activity against Candida krusei ATCC 6258 assessed as inhibition of microbial growth incubated for 24 hrs in the presence of 3-(beta-D-glucopyranosyloxy)sitosterol by broth microdilution method; type: functional, organism-based; settings: ATCC 6258, 24 h
Outline: (§2)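 Checkerboard combination of two compounds, each serially diluted in Mueller−Hinton broth. Ranges were set so that, after adding inoculum, concentrations sat at the range averages. Plates were incubated for 24 h at 37 °C and growth was quantified at 530 nm, as in the single-agent microdilution test. The inhibitory concentration of each compound was determined in combination.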

Nakaseomyces glabratus [5] = assay: Antifungal activity against Candida glabrata ATCC 90030 assessed as inhibition of microbial growth incubated for 24 hrs in the presence of 3-(beta-D-glucopyranosyloxy)sitosterol by broth microdilution method; type: functional, organism-based; settings: ATCC 90030, 24 h; outline: as §2
Pichia kudriavzevii [6] = assay: Synergistic antifungal activity against Candida krusei ATCC 6258 assessed as fractional inhibitory concentration index incubated for 24 hrs in the presence of 3-(beta-D-glucopyranosyloxy)sitosterol by checkerboard assay; type: functional
Outline: (§3)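 Checkerboard pairing of two compounds serially diluted in Mueller−Hinton broth, incubated for 24 h at 37 °C, with growth read spectrophotometrically at 530 nm. Each FIC is the compound's IC in combination divided by its IC alone, and ΣFIC is the sum of the FIC values. ΣFIC ≤0.5 was taken as synergy, 0.5–4 as no interaction and >4 as antagonism.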

Nakaseomyces glabratus [7] = assay: Additive antifungal activity against Candida glabrata ATCC 90030 assessed as fractional inhibitory concentration index incubated for 24 hrs in the presence of 3-(beta-D-glucopyranosyloxy)sitosterol by checkerboard assay; type: functional; outline: as §3
Nakaseomyces glabratus [8] = assay: Selectivity index, ratio of IC50 for antifungal activity against Candida glabrata ATCC 90030 to IC50 for antifungal activity against Candida glabrata ATCC 90030 in the presence of 3-(beta-D-glucopyranosyloxy)sitosterol; type: functional

Row | Structure (SMILES) | IC50 (Pichia kudriavzevii [1]) [µg/mL] | IC50 (Nakaseomyces glabratus [2]) [µg/mL] | IC90 (Pichia kudriavzevii [1]) [µg/mL] | also measured
1 | O=C(O)/C=C/c1c(O)cc2oc(-c3ccc(O)cc3)cc(=O)c2c1O | 15 | 3.9 |  | 
2 | C[C@H]1O[C@@H](c2c(O)cc3oc(-c4ccc(O)cc4)cc(=O)c3c2O)C[C@H](O)[C@H]1O | 250 | 1000 | 1000 | 
3 | O=c1c(O)c(-c2ccc(O)c(O)c2)oc2cc(O)cc(O)c12 [QUERCETIN] | 100 | 60 |  | 
4 | C[C@@H]1O[C@@H](O[C@H]2C(=O)[C@@H](O)[C@H](C)O[C@@H]2c2c(O)cc3oc(-c4ccc(O)c(O)c4)cc(=O)c3c2O)[C@H](O)[C@H](O)[C@H]1O |  | 100 |  | Activity (Pichia kudriavzevii [3]): inactive
5 | O=c1cc(-c2ccc(O)c(O)c2)oc2cc(O)cc(O)c12 [LUTEOLIN] |  | 15 |  | Activity (Pichia kudriavzevii [3]): inactive
6 | C[C@H]1O[C@@H](c2c(O)cc(O)c3c(=O)cc(-c4ccc(O)cc4)oc23)C[C@@H](O)[C@@H]1O | 7.8 | 3.9 | 250 | IC90 (Nakaseomyces glabratus [2]): 500 µg/mL
7 | CCOC(=O)c1cc(O)c(O)c(O)c1 [ETHYLGALLATE] | 15 | 15 |  | IC50 (Pichia kudriavzevii [4]): 1 µg/mL; IC50 (Nakaseomyces glabratus [5]): 2.5 µg/mL; fractional inhibitory concentration index (FICI) (Pichia kudriavzevii [6]): 0.1; fractional inhibitory concentration index (FICI) (Nakaseomyces glabratus [7]): 0.5; Ratio IC50 (Nakaseomyces glabratus [8]): 100
8 | O=C(O)/C=C/c1c(O)cc(O)c2c(=O)cc(-c3ccc(O)cc3)oc12 | 125 | 3.9 | 250 | IC90 (Nakaseomyces glabratus [2]): 250 µg/mL
9 | O=C(O)c1cc(O)c(O)c(O)c1 [GALLIC ACID] |  | 60 |  | Activity (Pichia kudriavzevii [3]): inactive
10 | OC(Cn1cncn1)(Cn1cncn1)c1ccc(F)cc1F [FLUCONAZOLE] | 16 | 4 |  | 
11 | C[C@@]12Oc3cc4oc(-c5ccc(O)cc5)cc(=O)c4c(O)c3[C@@H](C[C@H](O)[C@H]1O)O2 | 62.5 | 7.8 | 250 | IC90 (Nakaseomyces glabratus [2]): 500 µg/mL
12 | C[C@@H]1O[C@@H](O[C@H]2C(=O)[C@@H](O)[C@H](C)O[C@@H]2c2c(O)cc(O)c3c(=O)cc(-c4ccc(O)c(O)c4)oc23)[C@H](O)[C@H](O)[C@H]1O | 100 | 60 |  | 
